Experimental data taken from ChEMBL document CHEMBL3351584, “Binding mode and potency of N-indolyloxopyridinyl-4-aminopropanyl-based inhibitors targeting Trypanosoma cruzi CYP51” (J Med Chem, 2014).

Key:
Format in all cases: ADME, organism-based
[1] = AUClast in Swiss Webster mouse at 25 mg/kg, po administered as single dose by LC-MS/MS method; design: dose 25 mg/kg, route oral, time 0 - last; settings: plasma
Procedure, shortened: (§1)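 Eight-week-old female Swiss Webster mice (n = 3 per compound) given one oral gavage dose of 25 mg/kg, formulated at 5 mg/mL in 20% Kolliphor/80% water. Plasma sampled at about 0.25, 0.5, 1, 2, 4, 6, 8, 12 and 24 h, precipitated with 5× v/v acetonitrile, filtered 0.2 μm and quantified by LC–MS/MS. Parameters calculated from plasma concentration–time curves, averaged over three mice.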

[2] = Cmax in Swiss Webster mouse at 25 mg/kg, po administered as single dose by LC-MS/MS method; design: dose 25 mg/kg, route oral; settings: in vivo; procedure, shortened: as §1
[3] = Tmax in Swiss Webster mouse at 25 mg/kg, po administered as single dose by LC-MS/MS method; design: dose 25 mg/kg, route oral; settings: in vivo; procedure, shortened: as §1
[4] = tested on: Mus musculus; assay: Volume of distribution in Swiss Webster mouse at 25 mg/kg, po administered as single dose by LC-MS/MS method; design: dose 25 mg/kg, route oral; settings: in vivo; procedure, shortened: as §1
[5] = species: Homo sapiens; assay: Volume of distribution in human; settings: in vivo

Row | AUC(0-t) [1] [µM·h] | Cmax [2] [nM] | Tmax [3] [h] | Vd [4] [L/kg] | Compound | Vd [5] [L/kg]
1 | 22.5 | 1850 | 4.67 | 3.97 | O=C(N[C@H](Cc1c[nH]c2ccccc12)C(=O)Nc1ccncc1)c1ccc(N2CCN(c3cc(Cl)cc(Cl)c3)CC2)cc1F | 
2 | 19 | 1800 | 3.33 | 3.44 | Cc1ccc(Cl)cc1N1CCN(c2ccc(C(=O)N[C@H](Cc3c[nH]c4ccccc34)C(=O)Nc3ccncc3)c(F)c2)CC1 | 
3 |  |  |  |  | CC[C@@H]([C@H](C)O)n1ncn(-c2ccc(N3CCN(c4ccc(OC[C@@H]5CO[C@@](Cn6cncn6)(c6ccc(F)cc6F)C5)cc4)CC3)cc2)c1=O [POSACONAZOLE] | 5
